In ChEMBL document CHEMBL1212906, “Apoptotic effects of polyprenylated benzoylphloroglucinol derivatives from the twigs of Garcinia multiflora” (J Nat Prod, 2010):
Activity calls are given as the source filed them. No cut-off for these calls is given here.

Legend:
[1] = Induction of apoptosis in human HeLaC3 cells assessed as yellow fluorescent protein/cyan fluorescent protein emission ratio at 100 uM after 72 hrs by FRET assay; format: functional, HeLa C3
Outline: (§1)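 Caspase-3 FRET biosensor (CFP–DEVD–YFP) HeLa-C3 cells were grown in MEM with 10% FBS, penicillin and streptomycin at 37 °C in 5% CO2. 7500 cells per well were seeded and given compound after 12–16 h (DMSO stock ≥1000× working concentration). A YFP/CFP ratio ≤3 was scored as apoptosis. Triplicates, three repeats.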

[2] = Cytotoxicity against human HeLa cells after 72 hrs by MTT assay
[3] = Induction of apoptosis in human HeLaC3 cells assessed as yellow fluorescent protein/cyan fluorescent protein emission ratio at 25 uM after 72 hrs by FRET assay; format: functional, HeLa C3; outline: as §1
[4] = Induction of apoptosis in human HeLaC3 cells assessed as yellow fluorescent protein/cyan fluorescent protein emission ratio at 50 uM after 72 hrs by FRET assay; format: functional, HeLa C3; outline: as §1
[5] = system: HeLa C3; assay: Induction of apoptosis in human HeLaC3 cells assessed as morphological changes at 50 uM after 24 to 72 hrs; format: functional, cell-based
Outline: (§2)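 Compound-treated HeLa-C3 biosensor cells were photographed under a microscope at 24, 48 and 72 h. Paclitaxel 500 nM was the positive control and untreated cells the negative control. Cell shrinkage and detachment from the plate were taken as apoptotic morphology.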

[6] = system: HeLa C3; assay: Induction of apoptosis in human HeLaC3 cells assessed as morphological changes at 100 uM after 24 to 72 hrs; format: functional, cell-based; outline: as §2
[7] = system: HeLa C3; assay: Induction of apoptosis in human HeLaC3 cells assessed as morphological changes at 25 uM after 24 to 72 hrs; format: functional, cell-based; outline: as §2
[8] = system: HeLa C3; assay: Induction of apoptosis in human HeLaC3 cells at 25 uM after 72 hrs; format: functional, cell-based
Outline: as §1, with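 “concentration). Plates were excited at 440 nm, with emission read at 486 (CFP) and 535 (YFP) nm, for up to 72 h.” for “concentration).”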

| Structure (SMILES) | Ratio [1] | IC50 [2] [µM] | Ratio [3] | Ratio [4] | Activity [5] | Activity [6] | Activity [7] | Activity [8] |
| --- | --- | --- | --- | --- | --- | --- | --- | --- |
| C=C(C)[C@H](CC=C(C)C)C[C@@]12C[C@@H](CC=C(C)C)C(C)(C)[C@@](CC(O)C(C)(C)O)(C(=O)C(C(=O)c3ccc(O)c(O)c3)=C1O)C2=O (stereo partly specified) | >3 | 23 | >3 | >3 | – | – | – | – |
| C=C(C)[C@H](CC=C(C)C)C[C@@]12C[C@@H](CC=C(C)C)C(C)(C)[C@@](CCC(C)(C)O)(C(=O)C(C(=O)c3ccc(O)c(O)c3)=C1O)C2=O [GARCIMULTIFLORONE D] | <=3 | 17.5 | >3 | <=3 | Active | – | – | – |
| C=C(C)C(O)C[C@H](C[C@@]12C[C@@H](CC=C(C)C)C(C)(C)[C@@](CC=C(C)C)(C(=O)C(C(=O)c3ccc(O)c(O)c3)=C1O)C2=O)C(=C)C (stereo partly specified) [GARCIMULTIFLORONE E] | <=3 | 14.3 | >3 | >3 | – | Active | – | – |
| C=C(C)[C@H](CC=C(C)C)C[C@@]12C[C@@H](CC(O)C(C)(C)O)C(C)(C)[C@@](CC=C(C)C)(C(=O)C(C(=O)c3ccc(O)c(O)c3)=C1O)C2=O (stereo partly specified) [GARCIMULTIFLORONE F] | <=3 | 14.9 | >3 | <=3 | Active | – | – | – |
| C=C(C)[C@H](CC=C(C)C)C[C@@]12C[C@@H](CC=C(C)C)C(C)(C)[C@@](CC=C(C)C)(C(=O)C(C(=O)c3ccc(O)c(O)c3)=C1O)C2=O [GUTTIFERONE F] | <=3 | – | >3 | <=3 | Active | – | – | – |
| CC(C)=CC[C@@H]1C[C@]23C[C@H](CC=C(C)C)C(C)(C)[C@](CC=C(C)C)(C(=O)C(C(=O)c4ccc(O)c(O)c4)=C2OC1(C)C)C3=O [ISOXANTHOCHYMOL] | >3 | – | <=3 | >3 | – | – | Active | Active |
| O=C1c2c(O)cc(O)cc2O[C@H](c2ccc(O)cc2)[C@H]1c1c(O)cc(O)c2c(=O)cc(-c3ccc(O)c(O)c3)oc12 [MORELLOFLAVONE] | >3 | – | >3 | >3 | – | – | – | – |
